An excerpt weighted towards active compounds, which were near 2.3% of everything screened.
Rpn11 inh – inhibitors of human proteasome Rpn11 | AID 588493 | inhibition, % at 20 µM | human 26S proteasome, Ub4-pepOG fluorescence polarization; 20S core pre-blocked with epoxomicin | 360,000 tested, 0.59% active;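 active = inhibition at 20 µM, scaled to each plate's controls, above about 33%, limit read from the data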
Target sequence (O00487 whole entry, looked up): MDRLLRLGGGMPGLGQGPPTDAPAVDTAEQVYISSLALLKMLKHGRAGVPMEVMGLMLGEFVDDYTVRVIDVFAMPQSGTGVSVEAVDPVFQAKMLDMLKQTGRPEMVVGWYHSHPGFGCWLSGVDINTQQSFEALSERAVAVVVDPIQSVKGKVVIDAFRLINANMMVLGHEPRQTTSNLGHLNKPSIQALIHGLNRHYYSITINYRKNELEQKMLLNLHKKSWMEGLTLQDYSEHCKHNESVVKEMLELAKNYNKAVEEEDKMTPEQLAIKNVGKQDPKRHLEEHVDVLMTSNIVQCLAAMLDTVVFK
LMPTP block – LMPTP (human) inhibition; P24666; recombinant LMPTP-A, OMFP fluorogenic substrate, fluorescence intensity; inhibition, % at 20 µM; 360,000 tested, 0.22% active; AID 651560;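 active = compounds that cut the enzyme signal by at least half of the control window in the single-dose screen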
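test system = LMPTP-A | amount = 0.625 nM LMPTP-A final | reagent = fluorogenic phosphatase substrate OMFP at 400 µM final | incubation = 50 min at room temperature | benchmarks = no-enzyme low control, uninhibited high control | medium = Bis-Tris pH 6.0, DTT, detergent | signal = fluorescence intensity of OMFP turnover product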
Scp-1 inhibitor – inhibitors of human Scp-1 phosphatase | Q9GZU7 | Recombinant Scp1, phosphopeptide, malachite green phosphate absorbance | inhibition, % at 20 µM | 340,000 tested, 0.88% active | AID 493091;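 active = inhibition above about 50% at 20 µM, limit read from the data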
Target sequence (Q9GZU7 76-261 limits assumed): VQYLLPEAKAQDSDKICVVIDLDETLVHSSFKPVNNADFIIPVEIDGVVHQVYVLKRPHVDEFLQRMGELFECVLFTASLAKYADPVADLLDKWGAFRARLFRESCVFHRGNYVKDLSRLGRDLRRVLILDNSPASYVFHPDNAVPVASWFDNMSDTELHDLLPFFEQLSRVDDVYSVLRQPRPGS
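Material – SCP-1 phosphatase catalytic domain, residues 76-261 · Buffer or medium – Acidic Tris acetate buffer with magnesium and detergent · Also added – Phospho 17-mer peptide substrate · Compound – single 20 µM dose, 1% DMSO · Times – 45 min room-temperature reaction, 5 min colour, 30 min stabiliser · Technique – Phosphate-binding colour reagent, absorbance read at 630 nm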
SUMO1-SIM PPI – alters human SUMO1 binding to SIM partners. P63165. SUMO1 binding to a labelled peptide, TR-FRET, 1 h. inhibition, % at 20 µM. 360,000 tested, 0.33% active; in the data active = inhibition above about 37%
Target sequence (P63165 whole entry, looked up): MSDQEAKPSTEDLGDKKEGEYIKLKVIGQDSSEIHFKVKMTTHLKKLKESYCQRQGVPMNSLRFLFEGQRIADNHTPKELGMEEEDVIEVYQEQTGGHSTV
DNMT1 block – inhibitors of human DNMT1; P26358; DNMT1 molecular beacon, Hinp1I cleavage, fluorescence; inhibition (reported as % activation of signal), % at 10 µM; 360,000 tested, 0.83% active; in the data active = inhibition above about 50%
STEP block – STEP (human) phosphatase inhibition; AID 588621; inhibition, % at 20 µM; 360,000 tested, 0.25% active; recombinant STEP, OMFP fluorogenic substrate, fluorescence;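 active = inhibition at 20 µM, scaled per plate between control wells, above about 37%, limit read from the data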
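System: isolated STEP enzyme; schedule: 20 min enzyme reaction at room temperature, protected from light; medium: Bis-Tris buffer pH 6.0, 2.5 mM DTT, 0.005% Tween 20; signal: fluorescence, 480/540 nm; dosing: single compound dose of 20 µM, 1% DMSO final; also added: OMFP substrate, 25 µM final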
Rpn11 confirm – confirmation of human proteasome Rpn11 inhibitors. AID 602318. 1,900 tested, 29% active. inhibition, % at 20 µM. purified human 26S proteasome, Ub4-pepOG fluorescence polarization; proteasome pretreated with epoxomicin. shares compounds with Rpn11 inh
MMP-2 counter – MMP-2 (human) inhibition counter-screen | shares compounds with Rpn11 inh | recombinant MMP-2, FRET peptide cleavage fluorescence | inhibition, % at 20 µM | 1,900 tested, 4% active | AID 602330;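 note: human MMP-2 activated beforehand with APMA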
Thrombin FP – thrombin (bovine) inhibition counter-screen | shares compounds with Rpn11 inh | inhibition, % at 20 µM | 1,900 tested, 13% active | bovine thrombin cleavage of Ub4-pepOG, fluorescence polarization;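 active = mean inhibition at least 40% at 20 µM, or signal 3 deviations below plate average, so some actives read negative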
Each line names hits and unclear results; the compound was inactive in the other large screens (follow-up assays come after a bar, where shown). Cut-off read from the data, not from the text of the source, unless noted: active = inhibition above about 40%; inactive = the rest.

COc1ccc(OC)c(N=C(C)C2=C(O)COC2=O)c1	Rpn11 inh 108 | Rpn11 confirm inactive | MMP-2 counter inactive | Thrombin FP inactive
CC1(c2ccccc2)NC(=O)N(CC(=O)Nc2ccc3c(c2)CCC3)C1=O (stereo unspecified)	none
C/C(=N\Nc1ccc([N+](=O)[O-])cc1)c1ccc(N2CCOCC2)cc1	none
CCn1ncc(Br)c1C(=O)Nc1c(C)nn(Cc2c(F)c(F)c(F)c(F)c2F)c1C	none
CC(C)c1cc(N2CCN(C(=O)c3ccco3)CC2)n2c(nc3ccccc32)c1C#N	none
Oc1[nH]c2ccccc2c1N=Nc1ccccc1	none
CN1CCN(S(=O)(=O)c2cccc(C(=O)Nc3sc4c(c3C(N)=O)CCCC4)c2)CC1	Rpn11 inh 90 | Rpn11 confirm inactive | MMP-2 counter inactive | Thrombin FP inactive
C=CCn1c(Cc2ccccc2)n[nH]c1=S	none
C/C(=N\Nc1ccc([N+](=O)[O-])cc1)c1ccc(-n2nncc2C)cc1	Rpn11 inh 61.5 | Rpn11 confirm inactive | MMP-2 counter inactive | Thrombin FP inactive
O=C(Nc1ccc2c(c1)nc1n2CCOC1)C1CCCCC1	Rpn11 inh active | Rpn11 confirm inactive | MMP-2 counter inactive | Thrombin FP inactive
O=C1C(Cc2ccccc2)Nc2ncnc(N3CCN(c4ccccc4)CC3)c2N1Cc1ccc(Cl)cc1 (stereo unspecified)	none
O=C(CN(C1CCCCC1)S(=O)(=O)c1ccccc1)N1CCCC1	Rpn11 inh 37 | Rpn11 confirm inactive | MMP-2 counter inactive | Thrombin FP inactive
CCOc1cc(/C=C2\SC(=S)N(NS(=O)(=O)c3ccc(C)cc3)C2=O)ccc1O	Rpn11 inh 85 | Rpn11 confirm 69 | MMP-2 counter inactive | Thrombin FP 57
COc1cc(C(=O)Nc2ccc(S(=O)(=O)Nc3nccc(C)n3)cc2)c([N+](=O)[O-])cc1OC	none
O=C(Nc1cccc([N+](=O)[O-])c1)c1ccc2ccccc2c1O	none
O=C(CSc1nnc(Nc2ccccc2F)s1)NC1CCS(=O)(=O)C1 (stereo unspecified)	none
Cc1ccc(/C=C2\SC(=S)N(CCCC(=O)NNC(=O)c3ccccc3O)C2=O)cc1	Rpn11 inh 42.0 | Rpn11 confirm 42.8 | MMP-2 counter inactive | Thrombin FP inactive
COc1ccc(OCC(=O)Nc2cc(-c3nn4c(C)nnc4s3)ccc2C)cc1	Rpn11 inh 50.6 | Rpn11 confirm inactive | MMP-2 counter inactive | Thrombin FP inactive
Cc1ccsc1/C=C/c1ccc2ccccc2n1	Rpn11 inh 48.2 | Rpn11 confirm 52.6 | MMP-2 counter inactive | Thrombin FP inactive
Cc1cc(-c2ccc(S(=O)(=O)N(C)c3ccc(C)c(C)c3)s2)on1	Rpn11 inh 40 | Rpn11 confirm 43 | MMP-2 counter inactive | Thrombin FP 40
O=C(NCC1COc2ccccc2O1)c1ccc(Cl)c(S(=O)(=O)N2CCCC2)c1 (stereo unspecified)	none
COc1ccc(NS(=O)(=O)c2cc([N+](=O)[O-])ccc2N/N=C/c2c(C)[nH]c3ccccc23)cc1	Rpn11 inh 65 | Rpn11 confirm 44 | MMP-2 counter inactive | Thrombin FP inactive
CCOc1cc(C(c2c(C)[nH][nH]c2=O)c2c(C)[nH][nH]c2=O)ccc1OS(=O)(=O)c1ccc(C)cc1	Rpn11 inh 103 | Rpn11 confirm inactive | MMP-2 counter inactive | Thrombin FP inactive
O=[N+]([O-])c1ccc(NN=C(Oc2ccccc2)c2ccc([N+](=O)[O-])cc2)cc1	Rpn11 inh 42 (no result: Scp-1 inhibitor) | Rpn11 confirm inactive | MMP-2 counter inactive | Thrombin FP inactive
CCCCC(=O)N(Cc1ccc(F)cc1)C1CCS(=O)(=O)C1 (stereo unspecified)	Rpn11 inh 36 | Rpn11 confirm inactive | MMP-2 counter inactive | Thrombin FP inactive
C=CCN=C1S/C(=C\c2ccc(N(C)C)cc2)C(=O)N1CC=C	Rpn11 inh 92.2 | Rpn11 confirm inactive | MMP-2 counter inactive | Thrombin FP inactive
COc1ccc(CN2CC(=O)N(c3ccc(C)c(C)c3)C2=S)cc1OC	none
O=C(Nc1nc2ccccc2s1)C1CCCN1S(=O)(=O)c1ccc(Cl)cc1 (stereo unspecified)	none
O=C(NCc1ccc(F)cc1)c1cccc2c1C(=O)c1ccc(N3CCOCC3)cc1S2(=O)=O	Rpn11 inh 45 | Rpn11 confirm 54 | MMP-2 counter inactive | Thrombin FP inactive
O=C(Cc1cccc2ccccc12)Nc1ccc(-c2cc3ccccc3oc2=O)cc1	Rpn11 inh 43 | Rpn11 confirm inactive | MMP-2 counter inactive | Thrombin FP inactive
Cc1cccc(C(=O)OCC(=O)N(CC(C)C)c2c(N)n(Cc3ccccc3)c(=O)[nH]c2=O)c1O	none
O=C(CSC(=S)N1CCOCC1)Nc1nc(-c2ccccc2)c(-c2ccccc2)o1	none
COc1cc(OC)c(OC)cc1/C=C/c1cc(C(F)(F)F)[nH]c(=O)n1	Rpn11 inh 65 | Rpn11 confirm inactive | MMP-2 counter inactive | Thrombin FP inactive
CN1/C(=C/C(=S)NC(=O)C2CCC2)C(C)(C)c2ccccc21	Rpn11 inh 54 | Rpn11 confirm inactive | MMP-2 counter inactive | Thrombin FP inactive
CC(C)Cn1c(N)c(C(=O)COC(=O)COc2cccc(C(F)(F)F)c2)c(=O)n(C)c1=O	none
Cc1ccc(NC(=O)CSc2ncnc3ccccc23)cc1S(=O)(=O)N1CCCCCC1	Rpn11 inh 42.7 | Rpn11 confirm inactive | MMP-2 counter 50.0 | Thrombin FP inactive
CCOC(=O)C1=C(C)NC(SC)=NC1c1ccc(OC)cc1 (stereo unspecified)	none
CC(C)OC(=O)c1c(N)n(CCCN2CCOCC2)c2nc3ccccc3nc12	none
N#CCC(=O)c1ccccc1Oc1ccc(Cl)cc1	Rpn11 inh 65.0 | Rpn11 confirm inactive | MMP-2 counter inactive | Thrombin FP inactive
CCN(CC)c1ccc(C(NC(C)=O)NC(C)=O)cc1	none
Cc1sc2ncnc(N3CCC(C(=O)Nc4ccc(OC(F)F)c(Cl)c4)CC3)c2c1C	none

Screening data: PubChem BioAssay, Sanford-Burnham Center for Chemical Genomics
